Reference: ChEMBL document CHEMBL1131169, “Efficacious, orally bioavailable thrombin inhibitors based on 3-aminopyridinone or 3-aminopyrazinone acetamide peptidomimetic templates” (J Med Chem, 1998)
pKi: −log10 of the molar value.

Tests used:
Serine protease 1 = Serine protease 1 (Homo sapiens, UniProt P07477); assay: Inhibitory activity against trypsin was determined
Prothrombin = Prothrombin (Homo sapiens, UniProt P00734); assay: Inhibitory activity against thrombin (IIa) was determined
[1] = in vitro anticoagulant potency (2x APTT) against Human plasma.; type: functional
Rattus norvegicus [2] = assay: In vivo antithrombotic activity was measured after intravenous infusion (at 10 ug/kg/min) in rat FeCl3 arterial thrombosis model; 3/6; type: functional
[3] = Final plasma concentration after intravenous infusion; type: ADME, cell-free; details: read-out: Final plasma concentration
[4] = time required for maximum concentration in dogs at 1 mg/kg dose upon oral administration; type: ADME, organism-based, Canis lupus familiaris; parameters: dose 1 mg/kg, route oral; details: dog, in vivo
Outline: (§1)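 Dogs dosed orally at 1 mg/kg, n = 2 per compound. Plasma drug levels were followed over time to give Cmax (μM), tmax (min), elimination t1/2 (min) and AUC (μM·h).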

[5] = Half-life in dogs at 1 mg/kg dose upon oral administration; type: ADME, organism-based, Canis lupus familiaris; parameters: dose 1 mg/kg, route oral; details: dog, in vivo; outline: as §1
[6] = Area under curve(AUC) value of the compound in dogs at 1 mg/kg dose upon oral administration; type: ADME, organism-based, Canis lupus familiaris; parameters: dose 1 mg/kg, route oral; details: dog, in vivo; outline: as §1
[7] = Maximum plasma concentration in dogs at 1 mg/kg dose upon oral administration; type: ADME, organism-based, Canis lupus familiaris; parameters: dose 1 mg/kg, route oral; details: dog; outline: as §1
Rattus norvegicus [8] = assay: In vivo antithrombotic activity was measured after intravenous infusion (at 10 ug/kg/min) in rat FeCl3 arterial thrombosis model; 0/6; type: functional
[9] = time required for maximum concentration in dogs at 0.5 mg/kg dose upon oral administration; type: ADME, organism-based, Canis lupus familiaris; parameters: dose 0.5 mg/kg, route oral; details: dog, in vivo
Outline: (§2)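 Oral dosing at 0.5 mg/kg in dogs (n = 4) with plasma levels followed over time. Reported as Cmax (μM), tmax (min), terminal t1/2 (min) and AUC (μM·h), each given as mean ± spread. The same dogs later received an iv crossover dose at 0.5 mg/kg to estimate oral bioavailability.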

[10] = Maximum plasma concentration in dogs at 0.5 mg/kg dose upon oral administration; type: ADME, organism-based, Canis lupus familiaris; parameters: dose 0.5 mg/kg, route oral; details: dog; outline: as §2
[11] = Area under curve(AUC) value of the compound in dogs at 0.5 mg/kg dose upon oral administration; type: ADME, organism-based; parameters: dose 0.5 mg/kg, route oral; details: dog, in vivo; outline: as §2
[12] = in vitro anticoagulant potency (2x APTT) against rat plasma.; type: functional
[13] = Final plasma concentration after intravenous infusion at 5 ug/kg/min dose; type: ADME, cell-free; details: 0.005 mg/kg, read-out: Final plasma concentration
Rattus norvegicus [14] = assay: In vivo antithrombotic activity was measured after intravenous infusion (at 5 ug/kg/min) in rat FeCl3 arterial thrombosis model; 4/6; type: functional
[15] = Half-life in dogs at 0.5 mg/kg dose upon oral administration; type: ADME, organism-based, Canis lupus familiaris; parameters: dose 0.5 mg/kg, route oral; details: dog, in vivo; outline: as §2
[16] = Area under curve(AUC) value of the compound; type: ADME
Rattus norvegicus [17] = assay: In vivo antithrombotic activity was measured after intravenous infusion (at 5 ug/kg/min) in rat FeCl3 arterial thrombosis model;1/6; type: functional
Rattus norvegicus [18] = assay: In vivo antithrombotic activity was measured after intravenous infusion (at 10 ug/kg/min) in rat FeCl3 arterial thrombosis model; 0/9; type: functional

Chain of Serine protease 1 (P07477 whole entry): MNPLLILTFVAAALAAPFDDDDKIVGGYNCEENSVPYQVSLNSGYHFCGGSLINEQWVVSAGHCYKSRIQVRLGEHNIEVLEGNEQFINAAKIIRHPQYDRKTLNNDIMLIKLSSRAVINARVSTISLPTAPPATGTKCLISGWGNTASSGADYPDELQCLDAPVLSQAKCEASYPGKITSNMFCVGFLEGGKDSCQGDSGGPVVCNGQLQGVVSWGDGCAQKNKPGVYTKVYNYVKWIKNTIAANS

Compound | pKi (Serine protease 1) | pKi (Prothrombin) | 2x APTT [1] | concentration [3] | further results
Cc1nc(N)ccc1CNC(=O)Cn1c(C)cnc(NC(C)(C)Cc2ccccc2)c1=O | 5.59 | 7.62 |  |  | 
Cc1nc(N)ccc1CNC(=O)Cn1c(C)c(Cl)nc(NCCc2ccccc2)c1=O | 5.68 | 8.15 | 5470 nM |  | 
Cc1cc(N)nc(C)c1CNC(=O)Cn1c(C)cnc(NCCc2ccccc2)c1=O | 6.00 | 9.46 | 420 nM | 224 nM | Occlusions (Rattus norvegicus [2]): 3
Cc1nc(N)ccc1CNC(=O)Cn1c(C)cnc(N[C@H](C)Cc2ccccc2)c1=O | 5.82 | 9.28 | 350 nM | 554 nM | Tmax [4]: 0.417 h; half-life [5]: 2.13 h; AUC [6]: 1.85 µM·h; Cmax [7]: 600 nM; Occlusions (Rattus norvegicus [8]): 0
Cc1nc(N)ccc1CNC(=O)Cn1c(C)cnc(N[C@@H](C)Cc2ccccc2)c1=O | 5.32 | 7.66 |  |  | 
Cc1nc(N)ccc1CNC(=O)Cn1c(C)cnc(NCCc2ccccc2)c1=O [L-375378] | 5.74 | 9.10 | 410 nM | 445 nM | Tmax [9]: 0.875 h; Cmax [10]: 1960 nM; AUC [11]: 11.2 µM·h; 2x APTT [12]: 380 nM; concentration [13]: 238 nM; Occlusions (Rattus norvegicus [8]): 0; Occlusions (Rattus norvegicus [14]): 4; half-life [15]: 3.85 h
Cc1cnc(NCCc2ccccc2)c(=O)n1CC(=O)NCc1ccc(N)nc1 | 5.92 | 8.08 | 2100 nM |  | 
Cc1nc(N)ccc1CNC(=O)Cn1c(C)ccc(NS(=O)(=O)Cc2ccccc2)c1=O [L-374087] | 5.49 | 9.30 | 210 nM | 586 nM | Tmax [4]: 1.25 h; AUC [16]: 4.42 µM·h; half-life [5]: 2.57 h; 2x APTT [12]: 250 nM; Cmax [7]: 990 nM; Occlusions (Rattus norvegicus [17]): 1; concentration [13]: 221 nM; Occlusions (Rattus norvegicus [18]): 0
